Experimental findings from ChEMBL document CHEMBL2176995, “An oral sphingosine 1-phosphate receptor 1 (S1P(1)) antagonist prodrug with efficacy in vivo: discovery, synthesis, and evaluation” (J Med Chem, 2012) are described below.

The subject of data set [1] is Rattus norvegicus. As to the kind of experiment: Toxicity in stringent Dark Agouti to Lewis rat heterotopic vascular heart allotransplantation model assessed as incidence of histopathological changes at 30 mg/kg, po bid coadministered with 0.3 mg/kg, qd everolimus by hematoxylin and eosin staining. To be noted: in vivo. The format is organism-based. The method in brief: (§1)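 DA donor hearts were grafted into Lewis recipients. Treatment started 3 days before transplantation: prodrug 30 mg/kg po b.i.d. (PEG200/water, pH 5) alone or with sotrastaurin 10 mg/kg po b.i.d. or everolimus 0.3 mg/kg po q.d. Grafts were followed to rejection or up to 50 days. Allografts were formalin-fixed, cut at 3 μm, stained with H&E and trichrome, and scored for rejection. Lymphocytes were counted weekly before dosing, and body weight was monitored.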

In data set [2] the test system is Rattus norvegicus. The data set can be described thus: Reduction in peripheral blood lymphocytes in Lewis rat assessed as remaining circulating lymphocytes level at 30 mg/kg, po administered as single dose measured 14 hrs post dose by automated hematology analyzer. It is filed as functional. The method in brief: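 Male Lewis rats receive a single oral dose of compound or vehicle, freshly made in 30% PEG200/buffer. Blood (<200 μL) is drawn by sublingual puncture under isoflurane 5% v/v at baseline and later time points. Lymphocytes are counted on an automated hematology analyzer, and each animal's change is expressed as percent of its own pre-treatment baseline.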

Data set [3] deals with Rattus norvegicus. The data set can be described thus: Toxicity in stringent Dark Agouti to Lewis rat heterotopic vascular heart allotransplantation model assessed as incidence of histopathological changes at 30 mg/kg, po bid coadministered with 10 mg/kg, bid sotrastaurin by hematoxylin and eosin staining. It is filed as organism-based. Conditions: in vivo. The method in brief:
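DA hearts grafted into rat recipients. Test agent 30 mg/kg po b.i.d. (in PEG200/water, pH 5 with 0.1 M HCl) plus the PKC inhibitor 10 mg/kg po b.i.d. (in D-glucose/PEG400/water/0.1 M HCl), started 3 days before transplantation. The study ended at rejection or a set end point. Grafts were formalin-fixed and paraffin-embedded, and 3 μm sections were stained with H&E and trichrome. Acute cellular rejection (0–3R), vasculopathy and fibrosis were scored; lungs were also examined.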

The nature of data set [4]: Cmax in Lewis rat blood at 30 mg/kg, po administered as single dose measured 8 hrs post dose.
Data set [5] concerns Rattus norvegicus. As to the kind of experiment: Toxicity in stringent Dark Agouti to Lewis rat heterotopic vascular heart allotransplantation model assessed as compound tolerance at 30 mg/kg, po bid coadministered with 0.3 mg/kg, qd everolimus. The format is organism-based. Conditions: in vivo. The method in brief:
as §1

Data set [6] relates to Rattus norvegicus. The data set can be described thus: Increase in allograft survival in stringent Dark Agouti to Lewis rat heterotopic vascular heart allotransplantation model assessed as improvement in histological changes at 30 mg/kg, po bid coadministered with 10 mg/kg, bid sotrastaurin by hematoxylin and eosin staining. It is filed as functional, organism-based. The method in brief:
as §1

Data set [7] is described as follows: Stability in pH 7.4 buffer assessed as compound hydrolysis measured after 18 hrs by UPLC. The format is physicochemical. To be noted: read-out: Drug degradation. The essentials:
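The ester was incubated in buffer at pH 7.4 or pH 10. Remaining ester and the hydrolysed carboxylic acid were followed over time by UPLC, at time points out to 82 h.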

Data set [8] deals with Rattus norvegicus. As to the kind of experiment: Induction of capillary leakage in Lewis rat Evans blue dye lung leakage model at 30 mg/kg, po bid measured 96 hrs after 6 hrs relative to untreated control. It is filed as organism-based. Further details: dose 30 mg/kg, route oral. To be noted: in vivo. The method in brief:
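Male Lewis rats were gavaged twice daily with vehicle or 30 mg/kg in 30% PEG200/buffer. Evans blue dye (20 mg/2 mL NaCl/kg iv) was given under anesthesia at 5, 23 or 95 h. One hour later the rats were bled, lungs were perfused with saline, dried at 60 °C for 24 h, weighed, and dye was extracted in formamide (24 h, 37 °C). Thoracic fluid volume was also recorded.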

The subject of data set [9] is Rattus norvegicus. As to the kind of experiment: Increase in allograft survival in stringent Dark Agouti to Lewis rat heterotopic vascular heart allotransplantation model assessed as allograft mean survival time at 30 mg/kg, po bid (reference value: 6 days). The format is functional.
Another data set has as its system Blood. The data set can be described thus: Drug level in Lewis rat blood assessed as level of (S)-2-{[3'-(4-Chloro-2,5-dimethylphenylsulfonylamino)-3,5-dimethylbiphenyl-4-carbonyl]methylamino}-4-dimethylaminobutyric Acid Hydrochloride at 30 mg/kg, po administered as single dose measured 24 hrs post dose. To be noted: in vivo.

Activity calls are given as the source filed them. The rule behind the calls is not given here.

As for `COC(=O)[C@H](CCN(C)C)N(C)C(=O)c1c(C)cc(-c2cccc(NS(=O)(=O)c3cc(C)c(Cl)cc3C)c2)cc1C`, the Activity entry in the data set with Rattus norvegicus [1] is listed as “Non-toxic”; in the data set with Rattus norvegicus [2], 21%; in the data set with Rattus norvegicus [3], “Non-toxic”; with Rattus norvegicus [5], “Non-toxic”. The compound also had a Cmax in [4] of 0.364 µg/mL. Besides, in the data set with Rattus norvegicus [6], the result was Active. Further, the degraded at 18 h in data set [7] is 48%. For the same compound, the “fold change (FC)” value in the data set on Rattus norvegicus [8] is reported as 2.2. Besides, the MST in the data set on Rattus norvegicus [9] amounted to 8 days. Moreover, the Drug uptake in the data set with Blood amounted to 5 ng/mL.
